Data set [1] is described as follows: folding enthalpy; higher = less favourable; fluorescence melt of hairpins on a sequencing array, two-state fit. To be noted: sodium 0.088 M. The method, boiled down:
(§1)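 Two-state fits, bootstrapped, provided melting temperature and folding enthalpy from Cy3 fluorescence normalised to pre-quench Cy3 and to control constructs. Library hairpins with annealed Cy3 and quencher oligos were imaged on a sequenced MiSeq flow cell in 50 mM Na-HEPES pH 8.0, 25 mM NaCl, at 2.5 °C intervals up to 60 °C. Four replicates were combined with inverse-variance weighting. A 9.35 °C upward shift was applied to fitted temperatures to match UV melts.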

Data set [2] is described as follows: melting temperature; fluorescence melt of hairpins on a sequencing array, two-state fit, raised by 9.35 °C to match UV melts. To be noted: sodium 0.088 M. The method, boiled down:
as §1

As to GTGACAGGAAACTGTTAC ((.((((....)))).)), in data set [1], the folding enthalpy was -28.1 kcal/mol. Moreover, the Tm in data set [2] turned out to be 45.4 °C.
Turning to GCGGTAATCCGC ((((....)))), the folding enthalpy in data set [1] was -24.7 kcal/mol. Further, the Tm in data set [2] is 56.2 °C.
In the case of GAACAACCGAAAGGTTTC (((..(((....)))))), in data set [1], the folding enthalpy was -9.63 kcal/mol. In data set [2], the Tm is 29.3 °C.
With GAGACGGCGAAAGCCCTC (((..(((....)))))), the folding enthalpy in data set [1] is -6.29 kcal/mol. Also, the Tm in data set [2] turned out to be 34.5 °C.
On to GCGAACGGAAACACTCGC ((((..(....)..)))), for which, in data set [1], the folding enthalpy was -21.9 kcal/mol. Also, the Tm in data set [2] amounted to 32.3 °C.
With GTTATCGCGAAAGCGAAC (((..(((....)))))), the folding enthalpy in data set [1] was -7.39 kcal/mol. In addition, the Tm in data set [2] came to 29.8 °C.
GCGGAGTTCCGC ((((....)))): the folding enthalpy in data set [1] is -23.4 kcal/mol. The Tm in data set [2] was found to be 59.6 °C.
The matching figures for GATGTCGCGAAAGCGATC (((..(((....)))))): -8.5 kcal/mol and 31.1 °C.
On to GTCGGCCGAAAGGCGGAC (((.(((....))).))), for which the folding enthalpy in data set [1] is -27.5 kcal/mol. Further, the Tm in data set [2] was 67.8 °C.
The matching figures for GCGAAAACTCGC ((((....)))): -13.1 kcal/mol and 41.7 °C.
For GATCCAATTTTGGATC ((((((....)))))), the folding enthalpy in data set [1] was -40.2 kcal/mol. Moreover, the Tm in data set [2] was 54 °C.
GAAAGGCGAAAGCCATTC (((.(((....))).))): in data set [1], the folding enthalpy was -16.5 kcal/mol. The Tm in data set [2] was 41.4 °C.
With CCCTAGAAATAGGG (((((....))))), the folding enthalpy in data set [1] is -20.7 kcal/mol. The Tm in data set [2] came to 38.2 °C.
In the case of GATCCCGGGTGGGATC ((((((....)))))), the folding enthalpy in data set [1] is -36 kcal/mol. Moreover, in data set [2], the Tm was 60.3 °C.
For GACATGAAAATGTC (((((....))))), the folding enthalpy in data set [1] was -24 kcal/mol. For the same sequence, the Tm in data set [2] amounted to 50.4 °C.
With GATCGCCTAAGCGATC ((((((....)))))), the folding enthalpy in data set [1] was -40.8 kcal/mol. For the same sequence, the Tm in data set [2] amounted to 68 °C.
Consider GATCATCGTCATGATC ((((((....)))))), for which the folding enthalpy in data set [1] is -32.4 kcal/mol. Further, the Tm in data set [2] came to 45.4 °C.
With GCAATTGGAAACAACTGC (((.(((....))).))), the folding enthalpy in data set [1] was -26.6 kcal/mol. The Tm in data set [2] was 34.8 °C.
For the sequence GAATTACGAAAGTACTTC (((.(((....))).))), in data set [1], the folding enthalpy is -20.1 kcal/mol. The Tm in data set [2] amounted to 32.5 °C.
As to GCTCGCGGAAACGTGAGC ((((.((....)).)))), in data set [1], the folding enthalpy was -37.6 kcal/mol. For the same sequence, the Tm in data set [2] was 64.9 °C.
Consider GATTGAGGAAACTCAATC (((((((....))))))), for which the folding enthalpy in data set [1] was -52.3 kcal/mol. For the same sequence, in data set [2], the Tm stood at 53.6 °C.
GTTCAACGAAAGTTTAAC (((.(((....))).))): the folding enthalpy in data set [1] is -22.9 kcal/mol. Also, the Tm in data set [2] is 35.2 °C.
For the sequence GGACCCGAAAGGGCTTCC ((((((....)))..))), the folding enthalpy in data set [1] is -17 kcal/mol. Moreover, the Tm in data set [2] was 40.6 °C.
Turning to GGGGGTGGAAACATCCCC ((((.((....)).)))), the folding enthalpy in data set [1] is -34.7 kcal/mol. In data set [2], the Tm was determined as 56.8 °C.
Turning to GCCTTCCGAAAGGAGGC (((.(((....)))))), the folding enthalpy in data set [1] is -29.8 kcal/mol. For the same sequence, the Tm in data set [2] came to 59.4 °C.
As to GGAAGCGGAAACACTTCC (((((.(....).))))), the folding enthalpy in data set [1] is -32.9 kcal/mol. Besides, the Tm in data set [2] was 44.3 °C.
GACAACACGAAAGTGGTC (((..(((....)))))): the folding enthalpy in data set [1] is -16 kcal/mol. The Tm in data set [2] is 39.8 °C.
Turning to GATTGTACGAAAGTAATC (((..(((....)))))), the folding enthalpy in data set [1] is -18.7 kcal/mol. For the same sequence, the Tm in data set [2] turned out to be 28.1 °C.
On the same counts, the results for GTCTACGAAAGTAGCGAC ((((((....)))..))) are -17.6 kcal/mol and 47 °C.
Consider GGTATTCGAAAGAAACC (((.(((....)))))), for which, in data set [1], the folding enthalpy is -16.9 kcal/mol. Moreover, in data set [2], the Tm worked out at 31.7 °C.
With GAGTTTGGAAACAAACTC (((((((....))))))), in data set [1], the folding enthalpy is -43.1 kcal/mol. For the same sequence, the Tm in data set [2] amounted to 58.3 °C.
The matching figures for GAATAAGGAAACTTGTTC (((.(((....))).))): -17 kcal/mol and 29.6 °C.
For GACTCCGAAAGGAAAGTC ((((((....)))..))), the folding enthalpy in data set [1] was -24.8 kcal/mol. For the same sequence, the Tm in data set [2] was 44.4 °C.
Take GCCTACGGAAACGCAGGC ((((.((....)).)))): the folding enthalpy in data set [1] is -27.6 kcal/mol. Further, the Tm in data set [2] came to 52.6 °C.
Regarding GCATTTCGAAAGAAGTGC (((.(((....))).))), in data set [1], the folding enthalpy is -45.6 kcal/mol. The Tm in data set [2] is 51.4 °C.
In the case of GTTCCCCGAAAGGGAAC (((.(((....)))))), the folding enthalpy in data set [1] is -29.6 kcal/mol. Moreover, the Tm in data set [2] worked out at 61.2 °C.
The matching figures for GCGTAGAGACGC ((((....)))): -13.3 kcal/mol and 49.1 °C.

These data come from the array DNA melting data of Ke et al. (doi:10.1101/2024.01.08.574731).
